# Measured values published in article PMC5697452 (ACS Chemical Biology, 2017).
# “Also recorded” adds a separate entry of the source.
# What was measured:
# APMA-activated MMP-9 = APMA-activated MMP-9 (Homo sapiens, UniProt P14780); assay: Fluorogenic peptide assay of MMP-9 catalytic activity; type: biochemical; settings: 10 μM fluorogenic peptide, 2 h; for inhibition of MMP-9 catalytic activity: 50 μM compound
# How it was run: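 Recombinant proMMP-9 was activated overnight at 37 °C in TNC buffer with 1 mM APMA. […] Fluorescence (ex 320/em 405 nm) was read every 10 min over 2 h.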
# [1] = tested on: HT1080 fibrosarcoma cells; assay: Two-dimensional dot migration assay, HT1080 cells; type: cell-based, human; settings: 50 µM, relative to control groups
# [2] = tested on: EGFR, AKT, Erk1/2, Src, FAK, PAX phosphorylation; assay: Immunoblot of downstream signaling phosphorylation in HT1080 cells; type: cell-based, human; settings: 50 μM
# How it was run: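 HT1080 cells transiently expressing Myc-tagged MMP-9 were treated with 50 μM compound. Lysates were run on 10% SDS-PAGE and immunoblotted for phospho-Src Tyr418, phospho-FAK Tyr576/577 and phospho-PAX Tyr118.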
# HT1080 cells [3] = assay: Immunofluorescence of HT1080 cells; type: cell-based, human; settings: for MMP-9 cell surface localization: 50 μM; for formation of FAK and PAX adhesion junctions: 50 μM overnight
# How it was run: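 HT1080 cells were fixed in 4% paraformaldehyde/PBS and blocked in 5% BSA/PBS. Staining used anti-MMP-9 (anti-rabbit Alexa 488) with anti-α4 and/or anti-β1 integrin (anti-mouse Alexa 568), or anti-p-FAK Tyr576/577 (Alexa 568) and anti-p-PAX Tyr118 (Alexa 488). Nuclei were counterstained with DAPI, and images were taken by two-photon laser-scanning confocal microscopy.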
# HT1080 cells [4] = assay: Cellular adhesion assay on collagen or fibronectin; type: cell-based, human; settings: 30 min at 37 °C
# How it was run: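 HT1080 cells seeded in 96-well plates coated with a thin layer of collagen or fibronectin (5 μg/mL in PBS). Cells were held 30 min at 37 °C with test compound. Wells were then washed and the cells fixed in 4% paraformaldehyde and stained with DAPI. Adherent cells were imaged and counted automatically.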
# [5] = tested on: HT1080 cells on chicken embryo CAM; assay: Chorioallantoic membrane; type: in vivo; settings: final concentration estimated 0.5 μM, 4-day incubation, vs DMSO and 1f
# How it was run: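 Fertilized white chicken eggs were incubated 3 days at 37 °C and 70% humidity, then cultured ex ovo in Petri dishes. HT1080 cells adsorbed onto a gelatin sponge were implanted on the CAM. Compound was added from a 100 μM stock (estimated final 0.5 μM); DMSO served as control. Blood vessels surrounding the sponge were counted on day 4 at 37 °C.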
# [6] = tested on: HT1080 cells on chicken embryo CAM; assay: Chorioallantoic membrane; type: in vivo; settings: final concentration estimated 0.5 μM, 7-day incubation, vs DMSO and 1f
# How it was run: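 Ex ovo chick embryos were inoculated at day 10 with pretreated GFP-expressing HT1080 cells in a 3 mg/mL collagen solution seeded atop the CAM. Compound was added from a 100 μM stock (estimated final 0.5 μM), with DMSO control. After 7 days at 37 °C, CAM segments were formalin-fixed, OCT-embedded, cut at 6 μm and H&E stained. GFP+ cells were scored by fluorescence microscopy.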
# [7] = tested on: proMMP-9-mediated cancer cell migration; settings: in vitro; cited from earlier work
# MMP-9 = settings: cited from earlier work
# closely related MMPs = settings: cited from earlier work
# cancer metastasis = settings: in vivo mouse xenograft model; cited from earlier work
# proMMP-9 [8] = target: T1, proMMP-9 (Homo sapiens, UniProt P14780); assay: Tryptophan fluorescence blue-shift binding assay with proMMP-9
# proMMP-9/MMP-2PEX = assay: Tryptophan fluorescence binding assay with chimera proMMP-9/MMP-2PEX; set-up: species or system human; settings: chimera with MMP-2 PEX domain, 0.5 μM
# How it was run: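 Purified recombinant chimera (0.5 μM) was titrated with test compound in TNC buffer (50 mM Tris-HCl, 10 mM CaCl2, pH 7.5). A buffer-only addition served as the protein stability control. After each addition the sample was stirred 1 min at RT, excited at 280 nm, and scanned 300–425 nm, averaging three scans. Kd was fitted to ΔF/ΔFMax, where ΔF is the emission shift in nm.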
# proMMP-9 [9] = target: T1, proMMP-9; assay: Saturated transfer difference; type: binding; settings: compound:protein 38:1 (300 µM:8 µM), 4 °C
# proMMP-2 = target: T2, proMMP-2 (Homo sapiens, UniProt P08253); assay: Saturated transfer difference; type: binding; settings: compound:protein 38:1 (300 µM:8 µM), 4 °C
# T2 sequence (P08253 30-660 limits assumed): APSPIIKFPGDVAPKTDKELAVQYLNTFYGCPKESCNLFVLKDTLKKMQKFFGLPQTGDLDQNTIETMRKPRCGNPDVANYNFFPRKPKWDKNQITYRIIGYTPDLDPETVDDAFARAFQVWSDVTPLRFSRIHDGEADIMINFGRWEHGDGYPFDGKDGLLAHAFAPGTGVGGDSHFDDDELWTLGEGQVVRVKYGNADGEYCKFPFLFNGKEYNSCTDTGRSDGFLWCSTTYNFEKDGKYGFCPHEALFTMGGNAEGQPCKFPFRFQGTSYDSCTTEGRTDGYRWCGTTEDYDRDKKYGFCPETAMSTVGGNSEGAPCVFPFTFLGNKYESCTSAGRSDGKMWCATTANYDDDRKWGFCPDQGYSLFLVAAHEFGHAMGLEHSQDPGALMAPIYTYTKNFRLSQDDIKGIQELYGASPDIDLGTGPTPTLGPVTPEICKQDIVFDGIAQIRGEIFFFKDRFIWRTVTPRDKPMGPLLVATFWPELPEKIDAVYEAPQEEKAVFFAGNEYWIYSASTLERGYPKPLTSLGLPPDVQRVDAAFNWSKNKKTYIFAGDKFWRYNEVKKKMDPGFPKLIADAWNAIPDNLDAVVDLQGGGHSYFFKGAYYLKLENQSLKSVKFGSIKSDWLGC
# COS-1 cells = assay: MTT cell viability, COS-1 cells; type: cell-based, monkey; settings: 24 h
# How it was run: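 COS-1 cells stably expressing vector control or proMMP-9 cDNA were treated 24 h with DMSO, 50 μM compound, or 100 nM staurosporine (positive control for acute toxicity). Viability was assessed by MTT.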
# [10] = tested on: HT1080 fibrosarcoma cells; assay: Chronic toxicity in HT1080 fibrosarcoma cells; type: cell-based, human; settings: 100 μM, retreated every 3 days for 9 days; data not shown
# How it was run: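 HT1080 cells were cultured in complete medium with or without compound, with medium and compound replaced repeatedly over 9 days. Viability was measured daily by MTT: 4 h at 37 °C, then formazan solubilised and absorbance read at 570 nm.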
# [11] = tested on: proMMP-2 expressing COS-1 cells; assay: Two-dimensional dot migration assay, COS-1 cells expressing proMMP-2; type: cell-based, monkey; settings: 50 μM
# How it was run: (§1)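 COS-1 cells expressed vector pQCXIP, proMMP-2, proMMP-9 or proMMP-14 (polyethylenimine transfection, 48 h at 37 °C); expression was checked by immunoblot of lysates and serum-free medium. Cells were mixed 1:1 with neutralized type I collagen (3 mg/mL) on ice, and 1 μL dots (1 × 10^7 cells/mL) were set. Dots were covered with complete medium ± 50 μM compound for 18 h, then fixed and DAPI-stained, and migrated cells were counted.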
# [12] = tested on: proMMP-14 expressing COS-1 cells; assay: Two-dimensional dot migration assay, COS-1 cells expressing proMMP-14; type: cell-based, monkey; settings: 50 μM
# How it was run: as §1
# [13] = tested on: EGFR-CD44 and EGFR-β1 integrin; assay: Co-immunoprecipitation of endogenous EGFR in HT1080 cells; type: cell-based, human; settings: 50 μM
# T1 sequence (P14780 20-707 limits assumed): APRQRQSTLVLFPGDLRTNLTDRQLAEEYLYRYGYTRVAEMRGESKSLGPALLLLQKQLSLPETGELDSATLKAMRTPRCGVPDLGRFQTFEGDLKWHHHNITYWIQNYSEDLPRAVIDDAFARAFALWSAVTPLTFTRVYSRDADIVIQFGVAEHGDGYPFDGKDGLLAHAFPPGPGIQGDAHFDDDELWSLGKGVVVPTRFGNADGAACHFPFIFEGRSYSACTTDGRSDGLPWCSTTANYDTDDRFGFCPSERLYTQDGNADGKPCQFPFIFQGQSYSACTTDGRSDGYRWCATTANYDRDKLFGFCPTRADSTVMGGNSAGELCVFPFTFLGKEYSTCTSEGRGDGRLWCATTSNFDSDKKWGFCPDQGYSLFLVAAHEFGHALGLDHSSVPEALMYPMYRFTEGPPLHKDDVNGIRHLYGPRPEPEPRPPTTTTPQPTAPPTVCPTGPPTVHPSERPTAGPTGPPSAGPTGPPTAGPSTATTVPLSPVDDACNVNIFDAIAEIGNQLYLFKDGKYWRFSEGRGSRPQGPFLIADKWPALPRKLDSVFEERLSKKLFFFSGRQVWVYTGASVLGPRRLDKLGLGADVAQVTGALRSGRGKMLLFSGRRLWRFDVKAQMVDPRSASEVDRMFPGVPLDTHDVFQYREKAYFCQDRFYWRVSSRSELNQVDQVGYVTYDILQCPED
# APMA-activated MMP-9, sequence (P14780 107-707 limits assumed): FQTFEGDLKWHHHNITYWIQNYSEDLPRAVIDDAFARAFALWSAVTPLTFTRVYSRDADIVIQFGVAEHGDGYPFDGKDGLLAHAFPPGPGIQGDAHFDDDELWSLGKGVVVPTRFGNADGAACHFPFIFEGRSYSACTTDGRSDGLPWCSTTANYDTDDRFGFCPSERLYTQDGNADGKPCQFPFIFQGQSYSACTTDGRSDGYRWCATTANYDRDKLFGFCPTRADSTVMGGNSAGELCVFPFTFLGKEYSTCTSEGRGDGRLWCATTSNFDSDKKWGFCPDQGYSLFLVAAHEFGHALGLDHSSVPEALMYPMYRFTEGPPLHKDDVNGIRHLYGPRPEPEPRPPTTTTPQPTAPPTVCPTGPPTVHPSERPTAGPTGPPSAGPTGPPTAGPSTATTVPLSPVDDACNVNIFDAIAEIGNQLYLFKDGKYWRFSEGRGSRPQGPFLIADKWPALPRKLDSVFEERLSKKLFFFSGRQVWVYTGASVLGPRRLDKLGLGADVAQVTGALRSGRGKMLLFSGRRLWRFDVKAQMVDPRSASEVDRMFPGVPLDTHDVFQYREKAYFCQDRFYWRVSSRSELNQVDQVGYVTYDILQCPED
compound,measurement,setting,value
"CCCc1cc(=O)nc(SCC(=O)Nc2ccc(OC(F)F)cc2)[nH]1 [Compound 1a, N-(4-Difluoromethoxyphenyl)-2-(4-oxo-6-propyl-1,4-dihydropyrimidin-2-ylthio)acetamide]",inhibition of MMP-9 catalytic activity,APMA-activated MMP-9,No inhibition of the catalytic activity was observed
same,inhibition of migration,[1],the same inhibition potency was observed
same,phosphorylation of Src Tyr418 and downstream FAK Tyr576/577 and PAX Tyr118,[2],reduced Src^Tyr418 phosphorylation
same,MMP-9 cell surface localization,HT1080 cells [3],loss of MMP-9 from the cell surface
same,formation of FAK and PAX adhesion junctions,HT1080 cells [3],decrease in the formation of FAK and PAX adhesion junctions
same,cell adhesion to collagen or fibronectin,HT1080 cells [4]; 50 µM,inhibited cellular adhesion
same,angiogenic potential of HT1080 cells (neovascularization),[5],significantly reduced the angiogenic potential
same,invasion of CAM tissue by HT1080 cells,[6],reduced invasion of CAM tissue
same,proMMP-9-mediated cancer cell migration and proliferation,[7],inhibited proMMP-9-mediated cancer cell migration and proliferation
same,inhibition of MMP-9 enzymatic activity,MMP-9,did not inhibit MMP-9 enzymatic activity
same,binding to closely related MMPs,closely related MMPs,does not bind to closely related MMPs
same,cancer metastasis,cancer metastasis,effectively prevented cancer metastasis
"O=C(CCCSc1nc2c(c(=O)[nH]1)CCCC2)Nc1ccc(F)cc1 [Compound 3c, N-(4-Fluorophenyl)-4-(4-oxo-3,4,5,6,7,8-hexahydroquinazolin-2-ylthio)butanamide]",binding affinity relative to parent compound 1a,proMMP-9 [8]; Kd comparison,four times tighter
same,maximal λMax shift,"proMMP-9 [8]; after treatment with 25 μM inhibitor, ex 280 nm",9 nm
same,Kd,"proMMP-9 [8]; tryptophan fluorescence, purified recombinant proMMP-9 0.5 μM, TNC buffer pH 7.5",320 nM
same,shift in tryptophan fluorescence upon titration,proMMP-9/MMP-2PEX,no shift in fluorescence was observed
same,STD NMR peaks,proMMP-9 [9],STD peaks were observed in the presence of proMMP-9
same,STD NMR peaks,proMMP-2,not in the presence of proMMP-2
same,inhibition of MMP-9 catalytic activity,APMA-activated MMP-9,No inhibition of the catalytic activity was observed
same,decrease in cell growth,"COS-1 cells; 50 μM, nonstatistically significant",8%
same,cell death (chronic toxicity),[10],No cell death was observed
same,inhibition of migration,[1],the same inhibition potency was observed
same,inhibition of proMMP-2 mediated cell migration,[11],lack of inhibition
same,inhibition of proMMP-14 mediated cell migration,[12],lack of inhibition
same,phosphorylation of Src Tyr418 and downstream FAK Tyr576/577 and PAX Tyr118,[2],reduced Src^Tyr418 phosphorylation
same,MMP-9 cell surface localization,HT1080 cells [3],loss of MMP-9 from the cell surface
same,formation of FAK and PAX adhesion junctions,HT1080 cells [3],decrease in the formation of FAK and PAX adhesion junctions
same,interaction between EGFR-CD44 and EGFR-β1 integrin,[13],Decreased interaction between EGFR-CD44 and EGFR-β1 integrin
same,cell adhesion to collagen or fibronectin,HT1080 cells [4]; 50 µM,inhibited cellular adhesion
same,angiogenic potential of HT1080 cells (neovascularization),[5],reduces angiogenesis; also recorded: significantly reduced the angiogenic potential
same,invasion of CAM tissue by HT1080 cells,[6],blocks cancer cell invasion of the basement membrane; also recorded: reduced invasion of CAM tissue
"CNC(=O)[C@@H](NC(=O)[C@H](CC(C)C)[C@H](O)C(=O)NO)C(C)(C)C [Marimastat, reference compound]",substrate cleavage by activated MMP-9,APMA-activated MMP-9; 250 nM Marimastat,no substrate cleavage was observed
same,formation of focal adhesion contact sites,HT1080 cells [3]; 80 nM marimastat,did not prevent the formation of focal adhesion contact sites
same,cell adhesion to collagen or fibronectin,HT1080 cells [4]; 80 nM Marimastat,no observable effect on cell attachment
"CN[C@@H]1C[C@H]2O[C@@](C)([C@@H]1OC)n1c3ccccc3c3c4c(c5c6ccccc6n2c5c31)C(=O)NC4 [STS, staurosporine, reference compound]",cell death,"COS-1 cells; 100 nM, positive control",Significant cell death
